Data published in ChEMBL document CHEMBL2176968, “Identification of less lipophilic riminophenazine derivatives for the treatment of drug-resistant tuberculosis” (J Med Chem, 2012).
≈ marks a conversion by molar mass, not a printed value.

Tests used:
[1] = tested on: Mus musculus; test: Acute toxicity in mouse assessed as survival at 500 mg/kg, po measured for 7 days; type: organism-based; design: dose 500 mg/kg, route oral; settings: in vivo, 168 h
Summary of the method: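 Mice given one oral dose of 500 mg/kg, then observed for 7 days. The number of surviving mice was recorded.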

[2] = tested on: Mycobacterium tuberculosis; test: Antimycobacterial activity against Mycobacterium tuberculosis H37Rv ATCC 27294 after 7 days by microplate Alamar blue assay; type: functional; settings: H37Rv ATCC 27294, 168 h
Summary of the method: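 Run in 96-well plates against M. tuberculosis H37Rv using the Alamar Blue read-out. The MIC was taken as the lowest concentration giving >90% growth inhibition.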

[3] = Selectivity index, ratio of IC50 for african green monkey Vero cells to MIC for Mycobacterium tuberculosis H37Rv ATCC 27294; type: functional
[4] = tested on: Vero; test: Cytotoxicity against african green monkey Vero cells after 48 hrs by MTT assay; type: cell-based; settings: Chlorocebus sabaeus
Summary of the method: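 Vero cells were exposed to compound. The IC50 was taken as the concentration inhibiting 50% of growth relative to an untreated control.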

[5] = Half life in BALB/c mouse at 20 mg/kg, po; type: ADME, organism-based; design: dose 20 mg/kg, route oral; settings: in vivo
[6] = Cmax in BALB/c mouse at 20 mg/kg, po; type: ADME, organism-based; design: dose 20 mg/kg, route oral; settings: in vivo
[7] = Octanol-water partition coefficient, log P of the compound; type: physicochemical
[8] = AUC (0 to 24 hrs) in BALB/c mouse at 20 mg/kg, po; type: ADME, organism-based; design: time < 24 hr, dose 20 mg/kg, route oral; settings: plasma
[9] = Aqueous solubility of the compound in 100 ml buffer solution at pH 1.0; type: physicochemical
Summary of the method: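 Solubility was measured in pH 1 buffer and reported in g/100 mL.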

[10] = Acute toxicity in mouse; type: organism-based; settings: in vivo

Row | SMILES | Activity [1] | MIC [2] | Selectivity Index [3] | IC50 [4] | half-life [5] | Cmax [6] | logP [7] | AUC(0-t) at 24 h [8] | solubility [9] | LD50 [10]
1 | COc1ncccc1Nc1cc2nc3ccccc3n(-c3ccc(Br)cc3)c-2c/c1=N\C1CCOCC1 | Non-toxic | 0.02 µg/mL (≈ 0.0359 µM) | 3200 | > 64 µg/mL | – | – | – | – | – | –
2 | COc1ncccc1Nc1cc2nc3ccccc3n(-c3ccc(OC(F)(F)F)cc3)c-2c/c1=N\C1CCC(OC)CC1 (stereo not drawn) | Non-toxic | 0.016 µg/mL (≈ 0.0271 µM) | 4000 | > 64 µg/mL | 41.2 h | 1300 ng/mL | 4.52 | 24100 ng·h/mL | – | –
3 | COc1ncccc1Nc1cc2nc3ccccc3n(-c3ccc(Cl)cc3)c-2c/c1=N\C1CCOCC1 | Non-toxic | 0.016 µg/mL (≈ 0.0312 µM) | 4000 | > 64 µg/mL | 6.62 h | 2010 ng/mL | 4.15 | 33100 ng·h/mL | – | –
4 | COc1ncccc1Nc1cc2nc3ccccc3n(-c3ccc(Cl)cc3)c-2c/c1=N\C1CCC(OC)CC1 (stereo not drawn) | Non-toxic | 0.016 µg/mL (≈ 0.0296 µM) | 4000 | > 64 µg/mL | 7 h | 3010 ng/mL | 3.74 | 43900 ng·h/mL | – | –
5 | COC1CCC(/N=c2\cc3n(-c4ccc(Cl)cc4)c4ccccc4nc-3cc2Nc2cccnc2C)CC1 (stereo not drawn) | Toxic | 0.011 µg/mL (≈ 0.021 µM) | 3195 | 35.1 µg/mL (≈ 67.1 µM) | – | – | – | – | – | –
6 | COC1CCC(/N=c2\cc3n(-c4ccc(Cl)cc4)c4ccccc4nc-3cc2Nc2ccc(C)nc2)CC1 (stereo not drawn) | Non-toxic | 0.016 µg/mL (≈ 0.0305 µM) | 3180 | 50.9 µg/mL (≈ 97.1 µM) | 16.1 h | 1560 ng/mL | 4.11 | 22100 ng·h/mL | – | –
7 | COc1ncccc1Nc1cc2nc3ccccc3n(-c3ccc(F)cc3)c-2c/c1=N\C(C)C | Non-toxic | 0.03 µg/mL (≈ 0.0661 µM) | 2133 | > 64 µg/mL | 17.5 h | 3020 ng/mL | 4.07 | 52400 ng·h/mL | 0.7 g | –
8 | COc1ncccc1Nc1cc2nc3ccccc3n(-c3ccc(F)cc3)c-2c/c1=N\C1CCC(OC)CC1 (stereo not drawn) | Non-toxic | 0.016 µg/mL (≈ 0.0306 µM) | 4000 | > 64 µg/mL | 7.9 h | 3650 ng/mL | 4.82 | 45400 ng·h/mL | – | –
9 | Cc1ncccc1Nc1cc2nc3ccccc3n(-c3ccc(F)cc3)c-2c/c1=N\C1CCOCC1 | Toxic | 0.026 µg/mL (≈ 0.0542 µM) | 2462 | > 64 µg/mL | – | – | – | – | – | –
10 | COC1CCC(/N=c2\cc3n(-c4ccc(F)cc4)c4ccccc4nc-3cc2Nc2cccnc2C)CC1 (stereo not drawn) | Toxic | 0.019 µg/mL (≈ 0.0374 µM) | 3368 | > 64 µg/mL | – | – | – | – | – | –
11 | COc1ncccc1Nc1cc2nc3ccccc3n(-c3ccc(C(F)(F)F)cc3)c-2c/c1=N\C(C)C | Non-toxic | 0.029 µg/mL (≈ 0.0576 µM) | 2207 | > 64 µg/mL | – | – | – | – | – | –
12 | COc1ncccc1Nc1cc2nc3ccccc3n(-c3ccc(C(F)(F)F)cc3)c-2c/c1=N\C1CCOCC1 | Non-toxic | 0.016 µg/mL (≈ 0.0293 µM) | 4000 | > 64 µg/mL | – | – | – | – | – | –
13 | COc1ncccc1Nc1cc2nc3ccccc3n(-c3ccc(C(F)(F)F)cc3)c-2c/c1=N\C1CCC(OC)CC1 (stereo not drawn) | Non-toxic | 0.016 µg/mL (≈ 0.0279 µM) | 4000 | > 64 µg/mL | – | – | – | – | – | –
14 | Cc1ncccc1Nc1cc2nc3ccccc3n(-c3ccc(C(F)(F)F)cc3)c-2c/c1=N\C1CCOCC1 | Toxic | 0.011 µg/mL (≈ 0.0208 µM) | 5818 | > 64 µg/mL | – | – | – | – | – | –
15 | CC(C)/N=c1\cc2n(-c3ccc(Cl)cc3)c3ccccc3nc-2cc1Nc1cccnc1 | – | 0.03 µg/mL (≈ 0.0682 µM) | 273 | 8.2 µg/mL (≈ 18.6 µM) | – | – | – | – | – | 422 mg/kg
16 | CC(C)/N=c1\cc2n(-c3ccc(Cl)cc3)c3ccccc3nc-2cc1Nc1ccc(Cl)cc1 [CLOFAZIMINE] | – | 0.12 µg/mL (≈ 0.253 µM) | 572 | 68.6 µg/mL (≈ 145 µM) | 29.7 h | 380 ng/mL | 5.34 | 6960 ng·h/mL | – | > 3000 mg/kg
